{"data": "Results of several laboratories", "Serine protease HTRA1 S328A": "Serine protease HTRA1 (Homo sapiens, UniProt Q92743, S328A)", "TMEM97": "Sigma intracellular receptor 2 (TMEM97, Homo sapiens, UniProt Q5BJF2)", "tspO": "tspO (Cereibacter sphaeroides, UniProt Q9RFC8)", "note": "Lines come from different studies, so protocols differ."}
{"SMILES": "CC[C@H](C)[C@H](NC(=O)[C@H](Cc1c[nH]c2ccccc12)NC(=O)[C@H](C)NC(=O)[C@H](C)NC(=O)[C@H](Cc1ccc(O)cc1)NC(=O)[C@@H](N)CO)C(=O)N[C@@H](CC(=O)O)C(=O)N[C@@H](CO)C(=O)N[C@H](C(=O)N[C@@H](CC(C)C)C(=O)N[C@@H](C)C(=O)O)C(C)C", "target": "Serine protease HTRA1 S328A", "read-out": "binding", "method": "ITC", "pH": "pH 8", "quantity": "Kd", "value": "3.9 µM"}
{"SMILES": "COc1ncccc1-c1cnn2ccc(N3CCN(C(=O)OC(C)C)CC3)nc12", "target": "Acetylcholine receptor subunit alpha (CHRNA1, Homo sapiens, UniProt P02708)", "read-out": "ion current", "action": "inhibitor", "quantity": "IC50", "value": "12 µM"}
{"SMILES": "CC(C)C[C@H](NC(=O)CNC(=O)[C@H](C)NC(=O)c1ccc(S(=O)(=O)NC[C@H]2O[C@@H](C)[C@@H](O)[C@@H](O)[C@@H]2O)cc1)C(=O)N[C@@H](C)C(=O)N[C@H]1CCN(c2cc3c(cc2F)c(=O)c(C(=O)O)cn3C2CC2)C1", "target": "Fucose-binding lectin PA-IIL (lecB, Pseudomonas aeruginosa, UniProt Q9HYN5)", "read-out": "ligand displacement", "method": "FP", "quantity": "Ki", "value": "1.43 µM"}
{"SMILES": "CN(C)CCOC(C)(c1ccccc1)c1ccccn1 (centres unmarked)", "target": "TMEM97", "read-out": "ligand displacement", "method": "radioligand", "quantity": "Ki", "value": "> 10 µM"}
{"SMILES": "CC[C@H](C)[C@H](NC(=O)[C@H](Cc1ccccc1)NC(=O)[C@H](CC(=O)O)NC(=O)[C@H](CCCNC(=N)N)NC(=O)[C@@H](NC(=O)[C@H](C)NC(=O)[C@H](CC(C)C)NC(=O)[C@H](CC(N)=O)NC(=O)[C@H](CC(=O)O)NC(=O)[C@H](CC(C)C)NC(=O)[C@@H](NC(=O)[C@@H](NC(=O)[C@H](CO)NC(=O)[C@H](CCSC)NC(=O)[C@H](CCC(=O)O)NC(=O)[C@H](CC(=O)O)NC(=O)[C@H](CO)NC(=O)[C@H](Cc1ccccc1)NC(=O)[C@H](CO)NC(=O)CNC(=O)[C@H](CC(=O)O)NC(=O)[C@H](C)NC(=O)[C@@H](N)Cc1c[nH]cn1)[C@@H](C)O)[C@@H](C)CC)[C@@H](C)O)C(=O)N[C@@H](CC(N)=O)C(=O)N[C@@H](Cc1c[nH]c2ccccc12)C(=O)N[C@@H](CC(C)C)C(=O)N[C@H](C(=O)N[C@@H](CCC(N)=O)C(=O)N[C@H](C(=O)N[C@@H](CCCCN)C(=O)N[C@H](C(=O)N[C@H](C(=O)N[C@@H](CC(=O)O)C(=O)O)[C@@H](C)O)[C@@H](C)CC)[C@@H](C)O)[C@@H](C)CC", "target": "Glucagon receptor (GCGR, Homo sapiens, UniProt P47871)", "read-out": "reporter gene", "action": "agonist", "method": "luciferase", "quantity": "EC50", "value": "> 1 µM"}
{"SMILES": "COc1cc2c(cc1OC)C(=O)C(CC1CCN(Cc3ccccc3)CC1)C2 (centres unmarked)", "target": "TMEM97", "read-out": "ligand displacement", "method": "radioligand", "quantity": "Ki", "value": "0.084 µM"}
{"SMILES": "CC(C)C[C@H](NC(=O)[C@H](Cc1ccccc1)NC(=O)c1cnccn1)B(O)O", "target": "Dipeptidyl peptidase 2 (Homo sapiens, UniProt Q9UHL4)", "read-out": "enzyme activity", "action": "inhibitor", "quantity": "IC50", "value": "8.5 µM"}
{"SMILES": "CC(C)C[C@H](NC(=O)[C@H](CC(=O)O)NC(=O)[C@H](CC(=O)O)NC(=O)[C@H](CC(=O)O)NC(=O)[C@@H](NC(=O)[C@H](Cc1c[nH]c2ccccc12)NC(=O)[C@@H](N)CCC(=O)O)[C@@H](C)O)C(=O)N[C@@H](CO)C(=O)N[C@H](C(=O)N[C@@H](CC(C)C)C(=O)N[C@@H](C)C(=O)O)C(C)C", "target": "Serine protease HTRA1 S328A", "read-out": "binding", "method": "ITC", "pH": "pH 8", "quantity": "Kd", "value": "20.5 µM"}
{"SMILES": "NC[C@@H]1[C@H]2CN3C(=O)c4cccn4[C@@H]4NC(N)=N[C@@]43[C@@H]2[C@]2(N=C(N)N[C@H]2O)[C@H]1Cl (racemic)", "target": "Proteasome subunit beta type-8, chymotrypsin-like site (PSMB8, Homo sapiens, UniProt P28062)", "read-out": "enzyme activity", "action": "inhibitor", "quantity": "IC50", "value": "4.8 µM"}
{"SMILES": "CC(C)(NC(=O)O[C@@H]1CN2CCC1CC2)c1csc(-c2ccc(F)cc2)n1", "target": "Lysosomal acid glucosylceramidase (GBA1, Homo sapiens, UniProt P04062)", "read-out": "enzyme activity", "action": "inhibitor", "quantity": "IC50", "value": "> 300 µM"}
{"SMILES": "CCCN(CCC)CCc1ccc(OC)c(OCCc2ccccc2)c1", "target": "TMEM97", "read-out": "ligand displacement", "method": "radioligand", "quantity": "Ki", "value": "0.0827 µM"}
{"SMILES": "COc1cc(/C=C/C(=O)CC(=O)/C=C/c2ccc(O)c(OC)c2)ccc1O", "target": "tspO", "read-out": "binding", "method": "fluorescence", "quantity": "Kd", "value": "1.4 µM"}
{"SMILES": "COc1cc2c(cc1OC)CN(CCc1ccc(NC(=O)c3cc(OC)c(OC)cc3NC(=O)c3cnc4ccccc4c3)cc1)CC2", "target": "TMEM97", "read-out": "ligand displacement", "method": "radioligand", "quantity": "Ki", "value": "0.0178 µM"}
{"SMILES": "CC(C)C[C@H](NC(=O)[C@H](CO)NC(=O)[C@H](CCC(=O)O)NC(=O)[C@@H](NC(=O)[C@H](CC(C)C)NC(=O)[C@H](CC(=O)O)NC(=O)[C@H](CC(=O)O)NC(=O)[C@H](CC(=O)O)NC(=O)[C@@H](NC(=O)[C@H](Cc1c[nH]c2ccccc12)NC(=O)[C@@H](N)CCC(=O)O)[C@@H](C)O)C(C)C)C(=O)O", "target": "Serine protease HTRA1 S328A", "read-out": "binding", "method": "ITC", "pH": "pH 8", "quantity": "Kd", "value": "39.7 µM"}
{"SMILES": "Cc1cc2c(C(C)C)c(O)c(O)c(C=O)c2c(O)c1-c1c(C)cc2c(C(C)C)c(O)c(O)c(C=O)c2c1O", "target": "tspO", "read-out": "binding", "method": "fluorescence", "quantity": "Kd", "value": "6 µM"}
{"SMILES": "CC1CCN(CCCC(=O)c2ccc(F)cc2)CC1", "target": "TMEM97", "read-out": "ligand displacement", "method": "radioligand", "quantity": "Ki", "value": "0.115 µM"}
{"SMILES": "COc1cc(C(=O)N2CC[C@@H](O)[C@@H](N)C2)cc2nc(-c3cc4ccccc4n3CC3CC3)n(C)c12", "target": "Prostaglandin G/H synthase 2 (PTGS2, Homo sapiens, UniProt P35354)", "read-out": "enzyme activity", "action": "inhibitor", "quantity": "IC50", "value": "> 100 µM"}
